Rows were chosen to be rich in hits. Some 3% of all compounds tested hit in one or more screens of this group.
PLC-gamma1 inh: inhibitors of human phospholipase C gamma1. inhibition, % at 12.2 µM. purified PLC-gamma1, fluorogenic substrate, fluorescence. 370,000 tested, 0.84% active. P19174; in the data active = inhibition above about 9.5%
PLCb3 inh: inhibitors of human phospholipase C beta3. inhibition, % at 12.2 µM. 370,000 tested, 0.18% active. AID 720704. Purified PLC-beta3, fluorogenic substrate, fluorescence;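 note: 0% = median of compound wells on plate and 100% = full blocker control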
KLK7 zymogen act: activates the human kallikrein-7 zymogen. 370,000 tested, 0.9% active. activation, % at 7 µM. P49862. purified proKLK7, EDANS-DABCYL substrate fluorescence; 100% is mature enzyme control, 0% vehicle;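 active = activation above the mean of all tested compounds plus 3 SD, computed per campaign excluding outliers beyond control limits, cut at about 13% in these data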
NRP1-CendR mod: modulators of CendR peptide binding to human neuropilin-1; O14786; FAM-RPARPAR peptide binding to NRP-1, fluorescence polarization; inhibition, % at 25 µM; 360,000 tested, 0.85% active; AID 602438;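 active = inhibition or corrected inhibition above about 18%, plus a signal ratio from 0.5 to 1.5, limit read from the data, passing the limit was not always enough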
Tn6 DDE FP: inhibitors of Tn6 peptide binding to human fibrin DD(E). inhibition, % at 8.3 µM. 370,000 tested, 0.21% active. P02675. Fibrin DD(E) TRITC-Tn6 fluorescence polarization displacement;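 active = inhibition above a per-campaign cutoff: mean of compounds within control limits plus 3 SD, cut at about 15% in these data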;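 note: 0% = median of all compound wells on the plate and 100% = blocking peptide control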
Tn7 DDE FP: DD(E)-Tn7 binding inhibition, primary FP screen | 370,000 tested, 0.13% active | P02675 | inhibition, % at 8.3 µM | FP displacement of FITC-Tn7 peptide from fibrin DD(E); 0% = median of compound wells per plate;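 active = inhibition above the mean of compounds falling within the control limits plus 3 SD of them, cut at about 14% in these data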;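 note: 0% = plate median of compound wells and 100% = 10 µM Aha-Tn7 peptide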
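System: human fibrin DD(E); quantity: Fibrin-DD(E) at 2 µM final; also added: fluorescent Tn7 probe at 0.1 µM; compound dosing: single nominal test concentration of 8.3 µM per compound; schedule: 10 min preincubation, 3 h with tracer, room temperature; detection: fluorescence polarization of the labelled Tn7 tracer; repeats: one replicate per compound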
PLCgamma1 ctr: PLC-gamma1 inhibition, counter-screen for PLC-beta3 hits. shares compounds with PLC-gamma1 inh. purified PLC-gamma1, fluorogenic substrate, fluorescence. inhibition, % at 12.3 µM. 3,300 tested, 3.1% active; in the data active = inhibition above about 9.5%
PLCb3 confirm: confirmation of human PLC-beta3 inhibitors. inhibition, % at 12.3 µM. shares compounds with PLC-gamma1 inh. purified PLC-beta3, fluorogenic substrate fluorescence. 3,300 tested, 1% active. AID 743261
* = called active by the depositor; i = inactive; . = not tested or not shown. Cut-off read from the data, not from the text of the source, unless noted: active = inhibition above about 11%; inactive = the rest.

SMILES	PLC-gamma1 inh	PLCb3 inh	KLK7 zymogen act	NRP1-CendR mod	Tn6 DDE FP	Tn7 DDE FP	PLCgamma1 ctr	PLCb3 confirm
CC(=O)Nc1ncc2c(n1)CC(c1ccco1)CC2=O (configuration not stated)	2	-2	0	-7	2	1	.	.
COC(=O)c1cccc(NC(=O)Nc2ccc(Cl)cc2Cl)c1	9.9*	2	-1	18	-4	1	7	4
CN(C)[C@@H]1CCN(c2cccc3c2S(=O)(=O)N2CC[C@@H](C2)O3)C1	-2	-3	0	.	1	9	.	.
Cc1cc(C)nc(Nc2nc3ccccc3[nH]2)n1	13*	9	1	-7	-3	1	-6	-2
O=C(NC1CCCCCCC1)C1CCN(S(=O)(=O)N2CCCC2)CC1	11*	3	0	10	-2	-7	-6	-6
Cc1n[nH]c(=O)nc1NCc1ccccc1	-3	0	1	-11	13	2	.	.
O=C(Nc1ccccc1)c1ccc(S(=O)(=O)NCc2cccnc2)cc1	10*	-93	0	-4	6	-2	-1	2
Cc1ccc(OCC(=O)Nc2cc(S(=O)(=O)N3CCCCC3)ccc2C)c([N+](=O)[O-])n1	10*	1	0	0	-5	4	-4	-1
Cc1cc(C)nc(Nc2nc(C(N)CCc3ccccc3)cs2)n1 (configuration not stated)	14*	11*	0	-4	3	-9	-6	-14
COc1ccc(Nc2nc(Nc3ccc(OC)cc3)nc(SC3=NCCS3)n2)cc1	13*	1	1	-1	-9	-6	4	4
Oc1ccc(C[C@H]2CN([C@@H](Cc3cccc(O)c3)CN3CCC[C@@H]3CN3C(=S)NC[C@@H]3Cc3ccccc3)C(=S)N2CC2CCCCC2)cc1	10*	4	-1	-4	0	-1	7	5
CCC(C)n1c(SCC(=O)NCc2ccco2)nnc1-c1cccc(S(=O)(=O)N2CCOCC2)c1 (configuration not stated)	12*	3	0	3	9	-9	-8	-6
Fc1ccc(-c2onc3ccc(C4OCCO4)cc23)cc1	-10	-18	-1	2	6	-4	.	.
O=C(Nc1cccc(Cl)c1)C1C2CCC3C(CCC21)C3(Cl)Cl (configuration not stated)	0	5	-1	-3	-6	-11	.	.
Cc1ccccc1OCCCc1c(C)n[nH]c1C	9.8*	9	0	7	-3	-2	-6	-1
CCC(C)(C)n1nnnc1CN(Cc1cc2cc(OC)ccc2[nH]c1=O)C1CCCC1	-67	-102	2	-3	3	-3	.	.
CCOC(=O)c1c(C)nc(C)c(C(=O)OCC)c1-c1ccc(Br)cc1	12*	6	0	-3	-6	-7	-5	-2
C#CNC(=O)C1(CC=C)CCNCC1	4	12*	0	1	1	-4	-5	-2
C/C(=N/NC(=O)Cc1cccs1)c1cccc([N+](=O)[O-])c1	-5	-1	0	.	1	0	.	.
COc1ccc(OC)c(CN2C(=O)CCCCC2(C)c2nnnn2C2CCCC2)c1 (configuration not stated)	-3	6	0	.	-2	2	.	.
COC(=O)Cn1cnc2sc(C)c(S(=O)(=O)N3CCN(c4ccccc4OC)CC3)c2c1=O	10*	10	0	12	-7	4	-1	-3
C#CCNC(=O)C[C@H]1C[C@@]2(C(=O)OC)C(=C[C@H](C3CCCC3)O[C@@H]2C)N(Cc2ccc(Cl)cc2Cl)C1=O	3	2	0	.	-1	-6	.	.
COc1cc(-c2nnc(SCC3(c4ccccc4)OCCO3)o2)cc(OC)c1OC	12*	-1	0	-1	-7	-1	-4	0
COCCCN1C(=O)[C@H](CC(=O)NCCC(C)C)[C@]2(C(=O)OC)CCCCC=C12	1	2	0	.	-1	1	.	.
C#CCNC(=O)C[C@H]1C[C@@]2(C(=O)OC)C(=C[C@H](C3CCCC3)O[C@@H]2C)N(CCC2=CCCCC2)C1=O	1	0	0	.	8	3	.	.
SMILES	PLC-gamma1 inh	PLCb3 inh	KLK7 zymogen act	NRP1-CendR mod	Tn6 DDE FP	Tn7 DDE FP	PLCgamma1 ctr	PLCb3 confirm
CCOc1ccc(C(=O)NCCC2=CCCCC2)cc1OCC	11*	5	1	17	9	0	-5	0
O=C(CN1C2=NCCCN2c2ccccc21)c1cccc(Br)c1	0	-4	0	-10	10	0	.	.
CCc1ccccc1-c1cc(C(=O)OC)c2n(c1=O)CCC2	1	2	0	.	1	0	.	.
FC(F)(F)c1ccc2nc(CNc3nc(N4CCOCC4)nc4c3ncn4-c3ccsc3)[nH]c2c1	-2	-1	.	.	-1	1	.	.
O=C(N/N=C/c1cccnc1)c1ccc([N+](=O)[O-])cc1	16*	5	0	8	-4	-7	-2	2
COC(=O)C1CCCN1C(=O)COc1ccc(Br)cc1Cl (configuration not stated)	14*	8	0	-14	-8	-11	-8	-118
CCCCNC(=O)C[C@H]1C[C@@]2(C(=O)OC)C(=C[C@H](C(C)C)O[C@@H]2C2CC2)N(Cc2ccco2)C1=O	-2	5	1	.	2	1	.	.
Nc1ccc(N2CCCCC2)c2nonc12	34*	-9	0	29*	7	3	-8	-10
CC(C)NC(=O)C1(C)Cc2c(-c3ccc(C(N)=O)cc3)ccnc2O1 (configuration not stated)	1	12*	-1	12	-8	-10	-7	-2
CC(C)C[C@H](NC(=O)c1[nH]cnc1C(=O)N[C@@H](C)C(=O)OC(C)(C)C)C(=O)OC(C)(C)C	8	11*	1	-10	-2	-4	5	-6
C=CCn1c(SCC(=O)c2[nH]c(C)c(C(=O)OCC)c2C)nc2scc(-c3ccc(OC)c(OC)c3)c2c1=O	6	11*	1	-25	0	-7	-9	-2
N#C[C@@H]1N[C@H](CO)[C@@H]1c1ccccc1	1	-1	0	.	4	0	.	.
O=C(NCc1ccccc1)OCCCN1C(=O)CCC12CCCCC2	-2	1	0	.	7	1	.	.
COc1ccc(CCNC(=O)C/C(C)=N/NC(=O)C2CCCCC2)cc1OC	2	-1	0	10	13	10	.	.

Source: PubChem BioAssay
